Measured values of several laboratories.
Each line is one published result; the experiments were not run side by side.
Read-out: cell growth or viability

| SMILES | cell line | test | setting | endpoint | value |
| --- | --- | --- | --- | --- | --- |
| COc1ccc(-c2ccc(-c3ccc(C(=N)N)nc3)s2)cc1 | MDA-MB-468 | SRB | – | GI50 | 1.63 µM |
| CC(C)Nc1ccnc(Nc2cccc(-c3nccs3)c2)n1 | MV4-11 | ATP luminescence | 72 h | EC50 | 9.46 µM |
| CNC(=O)COc1cc2cc(Nc3nc(N4CCC(C(=O)NCCCCCCCNC(=O)C[C@@H]5N=C(c6ccc(Cl)cc6)c6c(sc(C)c6C)-n6c(C)nnc65)CC4)ncc3Cl)cc(OC)c2n(C)c1=O | human Fibroblast | – | 72 h | EC50 | ~0.47 µM |
| Fc1ccc(Nc2nccc(NC3CCCCC3)n2)cc1 | MV4-11 | ATP luminescence | 72 h | EC50 | > 3 µM |
| CC(C)(CO)Cn1nc(-c2ccc3nc(OC4CC4)ccc3c2)c2c(N)ncnc21 | CRL8155 | – | – | GI50 | > 10 µM |
| CC(C)c1ccccc1S(=O)(=O)c1cc(N)c2ncccc2c1[N+](=O)[O-] | HN-6 | – | 72 h | IC50 | > 20 µM |
| CC(C)=CCC[C@](C)(O)[C@H]1CC[C@]2(C)[C@@H]1[C@H](O)C[C@@H]1[C@@]3(C)CC[C@H](O[C@@H]4O[C@H](CO)[C@@H](O)[C@H](O)[C@H]4O[C@@H]4O[C@H](CO)[C@@H](O)[C@H](O)[C@H]4O)C(C)(C)[C@@H]3CC[C@]12C | BEAS-2B | MTT | 72 h | IC20 | > 100 µM |
| COC(=O)c1c(C)ncn1CC(c1cn(C)c2ccccc12)c1cn(C)c2ccccc12 | human Fibroblast | MTS | 20 µM, 24 h | inhibition | 5.1% |
| CC(C)Nc1ccnc(Nc2cccc(-c3ccccc3)c2)n1 | MV4-11 | ATP luminescence | 72 h | EC50 | 3.98 µM |
| CCN(CC)CCOC(=O)C1(c2ccc([N+](=O)[O-])cc2)CCCC1 | HN-6 | – | 72 h | IC50 | > 20 µM |
| CC(C)(CO)Cn1nc(-c2ccc3nc(OCC(F)(F)F)ccc3c2)c2c(N)ncnc21 | CRL8155 | – | – | GI50 | > 10 µM |
| CC(C)Nc1ccnc(Nc2cccc(-c3ccncc3)c2)n1 | MV4-11 | ATP luminescence | 72 h | EC50 | > 15 µM |
| COC(=O)c1c(C)ncn1CC(c1c[nH]c2ccc(C)cc12)c1c[nH]c2ccc(C)cc12 | human Fibroblast | MTS | 20 µM, 24 h | inhibition | 13.8% |
| COc1ccc(-c2ccc(-c3ccc(C(=N)N)nc3)s2)cc1Cl | LOX IMVI | SRB | – | GI50 | 1.87 µM |
| CC[C@H](C)Nc1ccnc(Nc2cccc(-c3cccnc3)c2)n1 | MV4-11 | ATP luminescence | 72 h | EC50 | 0.065 µM |
| CCc1ncn(CC(c2c[nH]c3ccc(C)cc23)c2c[nH]c3ccc(C)cc23)c1C(=O)OC | human Fibroblast | MTS | 20 µM, 24 h | inhibition | 6.7% |
| COC(C)(C)CCC[C@](C)(O)[C@H]1CC[C@]2(C)[C@@H]1[C@H](O)C[C@@H]1[C@@]3(C)CC[C@H](O)C(C)(C)[C@@H]3CC[C@]12C | BEAS-2B | MTT | 72 h | IC80 | > 100 µM |
